Assay results as given in ChEMBL document CHEMBL1268901, “Synthesis and in vitro antiviral activities of 3'-fluoro (or chloro) and 2',3'-difluoro 2',3'-dideoxynucleoside analogs against hepatitis B and C viruses” (Bioorg Med Chem, 2010).
Converted amounts (≈) assume the structure as drawn.

Legend:
Hepatitis B virus [1] = assay: Antiviral activity against HBV infected in human HepG2(2.2.15) cells assessed as inhibition of viral replication at 10 ug/ml […] relative to control; assay type: functional; settings: HepG2 2.2.15, 48 h
Hepatitis C virus = assay: Antiviral activity against HCV 1a infected in human HuH7 cells assessed as reduction of viral RNA level at 20 ug/ml […] by QRT-PCR analysis; assay type: functional, Hepacivirus hominis; settings: subtype 1a, Huh-7
[2] = Cytotoxicity against human HuH7 cells after 2 days by XTT assay; assay type: cell-based, Huh-7
Method in brief: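 Huh-7 cells seeded at 1 × 10⁵ cells/well, allowed to attach 6–8 h, then medium replaced with compound at 200, 100, 50, 10 and 1 µg/mL; DMSO control. Incubated 2 days at 37 °C, XTT reagent added for 4 h at 37 °C, absorbance read at 450–500 nm; CC50 reported.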

Duck hepatitis B virus [3] = assay: Antiviral activity against DHBV infected in duck hepatocytes assessed as inhibition of viral DNA replication at 10 ug/ml after 15 days relative to control; settings: Hepatocyte, 360 h
Hepatitis B virus [4] = assay: Antiviral activity against HBV infected in human HepG2(2.2.15) cells assessed as inhibition of viral replication at 5 ug/ml […] relative to control; assay type: functional; settings: HepG2 2.2.15, 48 h
Hepatitis B virus [5] = assay: Antiviral activity against HBV infected in human HepG2(2.2.15) cells assessed as inhibition of viral replication after 2 days; assay type: functional, organism-based; settings: HepG2 2.2.15, 48 h
Duck hepatitis B virus [6] = assay: Antiviral activity against DHBV infected in duck hepatocytes assessed as inhibition of viral DNA replication after 15 days; settings: Hepatocyte, 360 h
Duck hepatitis B virus [7] = assay: Antiviral activity against DHBV infected in duck hepatocytes assessed as inhibition of viral DNA replication at 5 ug/ml after 15 days relative to control; settings: Hepatocyte, 360 h
Duck hepatitis B virus [8] = assay: Antiviral activity against DHBV infected in duck hepatocytes assessed as inhibition of viral DNA replication at 1 ug/ml after 15 days relative to control; settings: Hepatocyte, 360 h
Hepatitis B virus [9] = assay: Antiviral activity against HBV infected in human HepG2(2.2.15) cells assessed as inhibition of viral replication at 0.5 to 1 ug/ml […] relative to control; assay type: functional
Duck hepatitis B virus [10] = assay: Antiviral activity against DHBV infected in duck hepatocytes assessed as inhibition of viral DNA replication at 0.5 to 1 ug/ml after 15 days relative to control

Structure (SMILES): O=c1[nH]c(=S)ccn1[C@H]1C[C@H](F)[C@@H](CO)O1
- inhibition at 10 µg/mL (Hepatitis B virus [1]): 20%
- inhibition at 20 µg/mL (Hepatitis C virus): 0%
- CC50 at 48 h [2]: > 100 µg/mL
- inhibition at 10 µg/mL (Duck hepatitis B virus [3]): 25%

Structure (SMILES): O=c1[nH]c(=O)n([C@H]2C[C@H](F)[C@@H](CO)O2)cc1I
- inhibition at 10 µg/mL (Hepatitis B virus [1]): 60%
- inhibition at 5 µg/mL (Hepatitis B virus [4]): 50%
- EC50 (Hepatitis B virus [5]): 5 µg/mL (≈ 14 µM)
- inhibition at 20 µg/mL (Hepatitis C virus): 40%
- CC50 at 48 h [2]: < 100 µg/mL
- EC50 (Duck hepatitis B virus [6]): 5 µg/mL (≈ 14 µM)
- inhibition at 5 µg/mL (Duck hepatitis B virus [7]): 50%
- inhibition at 10 µg/mL (Duck hepatitis B virus [3]): 63%

Structure (SMILES): O=c1[nH]c(=O)n([C@H]2C[C@H](F)[C@@H](CO)O2)cc1C(F)(F)F
- inhibition at 10 µg/mL (Hepatitis B virus [1]): 20%
- inhibition at 20 µg/mL (Hepatitis C virus): 25%
- CC50 at 48 h [2]: > 100 µg/mL
- inhibition at 10 µg/mL (Duck hepatitis B virus [3]): 20%

Structure (SMILES): O=c1[nH]c(=S)c(F)cn1[C@H]1C[C@H](F)[C@@H](CO)O1
- inhibition at 10 µg/mL (Hepatitis B virus [1]): 0%
- inhibition at 20 µg/mL (Hepatitis C virus): 0%
- CC50 at 48 h [2]: > 100 µg/mL
- inhibition at 10 µg/mL (Duck hepatitis B virus [3]): 0%

Structure (SMILES): O=c1ccn([C@@H]2O[C@H](CO)[C@@H](F)[C@H]2F)c(=O)[nH]1
- inhibition at 10 µg/mL (Hepatitis B virus [1]): 0%
- inhibition at 20 µg/mL (Hepatitis C virus): 0%
- CC50 at 48 h [2]: > 200 µg/mL
- inhibition at 10 µg/mL (Duck hepatitis B virus [3]): 0%

Structure (SMILES): NC(=O)c1ncn([C@@H]2O[C@H](CO)[C@@H](O)[C@H]2O)n1 [RIBAVIRIN]
- inhibition at 20 µg/mL (Hepatitis C virus): 50%

Structure (SMILES): O=c1[nH]c(=O)n([C@H]2C[C@H](Cl)[C@@H](CO)O2)cc1F
- inhibition at 10 µg/mL (Hepatitis B virus [1]): 0%
- inhibition at 20 µg/mL (Hepatitis C virus): 0%
- CC50 at 48 h [2]: > 200 µg/mL
- inhibition at 10 µg/mL (Duck hepatitis B virus [3]): 0%

Structure (SMILES): O=c1[nH]c(=O)n([C@H]2C[C@H](F)[C@@H](CO)O2)cc1CO
- inhibition at 10 µg/mL (Hepatitis B virus [1]): 58%
- inhibition at 5 µg/mL (Hepatitis B virus [4]): 50%
- EC50 (Hepatitis B virus [5]): 5 µg/mL (≈ 19.2 µM)
- inhibition at 20 µg/mL (Hepatitis C virus): 30%
- CC50 at 48 h [2]: > 200 µg/mL
- EC50 (Duck hepatitis B virus [6]): 1 µg/mL (≈ 3.84 µM)
- inhibition at 1 µg/mL (Duck hepatitis B virus [8]): 50%
- inhibition at 10 µg/mL (Duck hepatitis B virus [3]): 75%

Structure (SMILES): Cc1cn([C@@H]2O[C@H](CO)[C@@H](F)[C@H]2F)c(=O)[nH]c1=O
- inhibition at 10 µg/mL (Hepatitis B virus [1]): 0%
- inhibition at 20 µg/mL (Hepatitis C virus): 0%
- CC50 at 48 h [2]: > 100 µg/mL
- inhibition at 10 µg/mL (Duck hepatitis B virus [3]): 0%

Structure (SMILES): O=c1[nH]c(=O)n([C@H]2C[C@H](F)[C@@H](CO)O2)cc1O
- inhibition at 10 µg/mL (Hepatitis B virus [1]): 0%
- inhibition at 20 µg/mL (Hepatitis C virus): 0%
- CC50 at 48 h [2]: > 100 µg/mL
- inhibition at 10 µg/mL (Duck hepatitis B virus [3]): 0%

Structure (SMILES): O=c1[nH]c(=O)n([C@H]2C[C@H](F)[C@@H](CO)O2)cc1F
- inhibition at 10 µg/mL (Hepatitis B virus [1]): 0%
- inhibition at 20 µg/mL (Hepatitis C virus): 28%
- CC50 at 48 h [2]: > 100 µg/mL
- inhibition at 10 µg/mL (Duck hepatitis B virus [3]): 0%

Structure (SMILES): CCc1cn([C@H]2C[C@H](F)[C@@H](CO)O2)c(=O)[nH]c1=O
- inhibition at 10 µg/mL (Hepatitis B virus [1]): 0%
- inhibition at 20 µg/mL (Hepatitis C virus): 0%
- CC50 at 48 h [2]: > 200 µg/mL
- inhibition at 10 µg/mL (Duck hepatitis B virus [3]): 0%

Structure (SMILES): Nc1ccn([C@@H]2CS[C@H](CO)O2)c(=O)n1 [LAMIVUDINE]
- inhibition (INH) (Hepatitis B virus [9]): 88%
- EC50 (Duck hepatitis B virus [6]): 0.05 µg/mL (≈ 0.218 µM)
- inhibition (INH) (Duck hepatitis B virus [10]): 96%

Structure (SMILES): O=c1[nH]c(=O)n([C@H]2C[C@@H](Cl)[C@@H](CO)O2)cc1F
- inhibition at 10 µg/mL (Hepatitis B virus [1]): 50%
- EC50 (Hepatitis B virus [5]): 10 µg/mL (≈ 37.8 µM)
- inhibition at 20 µg/mL (Hepatitis C virus): 30%
- CC50 at 48 h [2]: > 200 µg/mL
- EC50 (Duck hepatitis B virus [6]): 10 µg/mL (≈ 37.8 µM)
- inhibition at 10 µg/mL (Duck hepatitis B virus [3]): 50%

Structure (SMILES): Cc1cn([C@H]2C[C@H](Cl)[C@@H](CO)O2)c(=O)[nH]c1=O
- inhibition at 10 µg/mL (Hepatitis B virus [1]): 56%
- EC50 (Hepatitis B virus [5]): 10 µg/mL (≈ 38.4 µM)
- inhibition at 20 µg/mL (Hepatitis C virus): 0%
- CC50 at 48 h [2]: > 200 µg/mL
- EC50 (Duck hepatitis B virus [6]): 10 µg/mL (≈ 38.4 µM)
- inhibition at 10 µg/mL (Duck hepatitis B virus [3]): 55%
